Measured values: ChEMBL document CHEMBL1817629, “Design, synthesis, bioconversion, and pharmacokinetics evaluation of new ester prodrugs of olmesartan” (Eur J Med Chem, 2011)

Key:
[1] = Stability of the compound in rat liver microsomes assessed as half life at 1 uM by LC/MS/MS analysis; type: ADME, Microsome
Summary of the method: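 Rat liver microsomes (0.5 mg/mL total protein) with 1.2 mM NADPH in 100 mM phosphate buffer pH 7.4; prodrug added from acetonitrile stock (100 μM) to final 1 μM. Kept at 37 °C, sampled 0, 15, 30, 60, 120 min. Stopped with two volumes cold acetonitrile plus internal standard, centrifuged, supernatant by LC-MS/MS. Mean of duplicate experiments.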

[2] = Stability of the compound in rat plasma assessed as half life at 1 uM by LC/MS/MS analysis; type: ADME, cell-free
Summary of the method: (§1)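 Prodrug added from acetonitrile stock (100 μM) to rat plasma or simulated gastric juice at final 1 μM. Held at 37 °C, sampled 0, 15, 30, 60, 120 min. Quenched with two volumes cold acetonitrile containing internal standard, centrifuged, supernatant analyzed by LC-MS/MS. Half-life as mean of duplicate experiments.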

[3] = Stability of the compound in simulated gastric juice assessed as half life at 1 uM by LC/MS/MS analysis; type: physicochemical; summary of the method: as §1
[4] = Metabolic stability in rat plasma assessed as compound remaining at 50 ug/mL after 30 mins by LC-MS/MS analysis; type: ADME, cell-free; conditions: read-out: Stability
Summary of the method: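 Prodrug at 50 μg/mL in rat plasma, incubated 30 min at 37 °C; samples analyzed immediately by LC-MS/MS, reported as percent of compound remaining.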

| half-life at 1 µM [1] [min] | half-life at 1 µM [2] [min] | half-life at 1 µM [3] [min] | remaining at 0.5 h, 50 ug/mL [4] [%] | Structure (SMILES) |
| --- | --- | --- | --- | --- |
| 4.95 | 0.956 | > 1000 | – | CCCc1nc(C(C)(C)O)c(C(=O)OCc2oc(=O)oc2C)n1Cc1ccc(-c2ccccc2-c2nnn[nH]2)cc1 [OLMESARTAN MEDOXOMIL] |
| – | – | – | 90.2 | CCCCCCCCOC(=O)c1c(C(C)(C)O)nc(CCC)n1Cc1ccc(-c2ccccc2-c2nnn[nH]2)cc1 |
| – | – | – | 96.3 | CCCc1nc(C(C)(C)O)c(C(=O)OCc2c[nH]c(=O)[nH]c2=O)n1Cc1ccc(-c2ccccc2-c2nnn[nH]2)cc1 |

Further lines, the compound ahead of its results:

| Structure (SMILES) | half-life at 1 µM [1] [min] | half-life at 1 µM [2] [min] | half-life at 1 µM [3] [min] | remaining at 0.5 h, 50 ug/mL [4] [%] |
| --- | --- | --- | --- | --- |
| CCCc1nc(C(C)(C)O)c(C(=O)OC(C)OC(=O)C2CCCCC2)n1Cc1ccc(-c2ccccc2-c2nnn[nH]2)cc1 (stereo not drawn) | 2.7 | 9.68 | 928 | – |
| CCCc1nc(C(C)(C)O)c(C(=O)OCOC(=O)C23CC4CC(CC(C4)C2)C3)n1Cc1ccc(-c2ccccc2-c2nnn[nH]2)cc1 | 2.28 | 10 | 312 | 79.8 |
| CCCc1nc(C(C)(C)O)c(C(=O)OC(C)OC(=O)c2ccccc2)n1Cc1ccc(-c2ccccc2-c2nnn[nH]2)cc1 (stereo not drawn) | – | – | – | 85.8 |
